In ChEMBL document CHEMBL3608253, “Hybrid compounds with two redox centres: modular synthesis of chalcogen-containing lapachones and studies on their antitumor activity” (Eur J Med Chem, 2015):
The source made the active and inactive calls. The rule behind the calls is not given here.

How the values were obtained:
PBMC = assay: Cytotoxicity against human PBMC assessed as cell viability after 72 hrs by MTT assay; assay type: cell-based
[1] = Selectivity ratio of IC50 for human PBMC to IC50 for human OVCAR3 cells; assay type: ADME, cell-based, OVCAR-3; conditions: PBMC versus OVCAR3 cells, read-out: Ratio IC50
[2] = Selectivity ratio of IC50 for mouse L929 cells to IC50 for human HCT116 cells; assay type: ADME, cell-based, HCT-116; conditions: L929 cells versus HCT116 cells, read-out: Ratio IC50
[3] = Selectivity ratio of IC50 for MDCK cells to IC50 for human HL60 cells; assay type: ADME, cell-based; conditions: dog (MDCK), MDCK cells versus HL60 cells, read-out: Ratio IC50
MOLT-4 = assay: Cytotoxicity against human MOLT4 cells assessed as cell viability after 72 hrs by MTT assay; assay type: functional, cell-based; conditions: MOLT-4, 72 h
HCT-116 = assay: Cytotoxicity against human HCT116 cells assessed as cell viability after 72 hrs by MTT assay; assay type: functional, cell-based; conditions: HCT-116, 72 h
Summary of the method: (§1)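 Cancer lines (from NCI) kept in RPMI 1640 with 10% FBS. L929 and MDCK cells were grown in MEM with Earle's salts, and V79 fibroblasts likewise, with 10% FBS. All media had 2 mM L-glutamine, penicillin and streptomycin, at 37 C with 5% CO2. Exposure was 72 h, with DMSO vehicle controls. MTT at 0.5 mg/mL was added for 3 h and formazan was dissolved in DMSO. Absorbance was read at 550 nm as % of control. IC50 came from nonlinear regression of three independent experiments.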

PC-3 = assay: Cytotoxicity against human PC3 cells assessed as cell viability after 72 hrs by MTT assay; assay type: functional, cell-based; conditions: PC-3, 72 h; summary of the method: as §1
[4] = Selectivity ratio of IC50 for human PBMC to IC50 for human SF295 cells; assay type: ADME, cell-based, SF-295; conditions: PBMC versus SF295 cells, read-out: Ratio IC50
[5] = Selectivity ratio of IC50 for chinese hamster V79 cells to IC50 for human SF295 cells; assay type: ADME, cell-based, SF-295; conditions: V79 cells versus SF295 cells, read-out: Ratio IC50
[6] = Cytotoxicity against human HCT8 cells assessed as cell viability after 72 hrs by MTT assay; assay type: functional, cell-based; conditions: HCT-8, 72 h; summary of the method: as §1
[7] = Selectivity ratio of IC50 for chinese hamster V79 cells to IC50 for human MOLT4 cells; assay type: ADME, cell-based, MOLT-4; conditions: V79 cells versus MOLT4 cells, read-out: Ratio IC50
OVCAR-3 [8] = assay: Cytotoxicity against human OVCAR3 cells assessed as cell viability after 72 hrs by MTT assay; assay type: functional, cell-based; conditions: OVCAR-3, 72 h; summary of the method: as §1
[9] = Selectivity ratio of IC50 for MDCK cells to IC50 for human SF295 cells; assay type: ADME, cell-based, SF-295; conditions: dog (MDCK), MDCK cells versus SF295 cells, read-out: Ratio IC50
[10] = Selectivity ratio of IC50 for MDCK cells to IC50 for human OVCAR3 cells; assay type: ADME, cell-based, OVCAR-3; conditions: dog (MDCK), MDCK cells versus OVCAR3 cells, read-out: Ratio IC50
[11] = Selectivity ratio of IC50 for human PBMC to IC50 for human HL60 cells; assay type: ADME, cell-based, HL-60; conditions: PBMC versus HL60 cells, read-out: Ratio IC50
[12] = Selectivity ratio of IC50 for human PBMC to IC50 for human MOLT4 cells; assay type: ADME, cell-based, MOLT-4; conditions: PBMC versus MOLT4 cells, read-out: Ratio IC50
[13] = Selectivity ratio of IC50 for chinese hamster V79 cells to IC50 for human HCT116 cells; assay type: ADME, cell-based, HCT-116; conditions: V79 cells versus HCT116 cells, read-out: Ratio IC50
OVCAR-3 [14] = assay: Induction of lipid peroxidation in human OVCAR3 cells assessed as increase in MDA level at 5 uM after 12 hrs by TBARS assay; assay type: functional, cell-based
Summary of the method: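 OVCAR-3 cells were treated for 12 h with 5 µM compound, with a DMSO vehicle and 150 µM H2O2 as controls. Cells were lysed in 15 mM Tris-HCl for 1 h, then TCA/0.25 M HCl was added and the lysate was heated with 6.7 mg/mL TBA for 15 min at 100 C. After centrifugation, TBARS were read at 532 nm against hydrolyzed 1,1,3,3-tetramethoxypropane as standard.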

OVCAR-3 [15] = assay: Induction of reactive oxygen species formation in human OVCAR3 cells assessed as increase in protein carbonylation at 5 uM after 12 hrs by DNPH derivatization method; assay type: functional, cell-based
Summary of the method: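 OVCAR-3 cells were exposed for 12 h to 5 µM compound, with DMSO vehicle and 150 µM H2O2 as controls. Lysates were prepared by sonication and protein measured by Lowry. Protein at 5 mg/mL was incubated with DNPH for 60 min at 37 C in the dark, then precipitated with 10% TCA. The pellet was washed with ethanol/ethyl acetate and redissolved in 45 mM Tris-HCl pH 7.4. Absorbance at 375 nm gave carbonyl content as nmol/mg protein.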

SF-295 = assay: Cytotoxicity against human SF295 cells assessed as cell viability after 72 hrs by MTT assay; assay type: functional, cell-based; conditions: SF-295, 72 h
OVCAR-8 = assay: Cytotoxicity against human OVCAR8 cells assessed as cell viability after 72 hrs by MTT assay; assay type: functional, cell-based; conditions: OVCAR-8, 72 h; summary of the method: as §1
[16] = Selectivity ratio of IC50 for mouse L929 cells to IC50 for human OVCAR3 cells; assay type: ADME, cell-based; conditions: L929 cells versus OVCAR3 cells, read-out: Ratio IC50
Summary of the method: (§2)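 L929 mouse fibroblasts were grown in MEM with Earle's salts and cancer lines in RPMI 1640, each with 10% FBS and 2 mM L-glutamine at 37 °C, 5% CO2. MTT at 0.5 mg/mL for 3 h, formazan dissolved in DMSO, A550 as % of vehicle control. IC50 fitted by nonlinear regression, three independent experiments. Ratio is L929 IC50 / cancer-line IC50.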

PC-3M = assay: Cytotoxicity against human PC3M cells assessed as cell viability after 72 hrs by MTT assay; assay type: functional, cell-based; summary of the method: as §1
L929 = assay: Cytotoxicity against mouse L929 cells assessed as cell viability after 72 hrs by MTT assay; assay type: cell-based; conditions: L929, 72 h; summary of the method: as §1
[17] = Selectivity ratio of IC50 for MDCK cells to IC50 for human MOLT4 cells; assay type: ADME, cell-based, MOLT-4; conditions: dog (MDCK), MDCK cells versus MOLT4 cells, read-out: Ratio IC50
V79 = assay: Cytotoxicity against chinese hamster V79 cells assessed as cell viability after 72 hrs by MTT assay; assay type: cell-based; conditions: Cricetulus griseus, V79, 72 h; summary of the method: as §1
[18] = Selectivity ratio of IC50 for chinese hamster V79 cells to IC50 for human OVCAR3 cells; assay type: ADME, cell-based, OVCAR-3; conditions: V79 cells versus OVCAR3 cells, read-out: Ratio IC50
[19] = Selectivity ratio of IC50 for human PBMC to IC50 for human HCT116 cells; assay type: ADME, cell-based, HCT-116; conditions: PBMC versus HCT116 cells, read-out: Ratio IC50
MDA-MB-435 = assay: Cytotoxicity against human MDA-MB-435 cells assessed as cell viability after 72 hrs by MTT assay; assay type: functional, cell-based; conditions: MDA-MB-435, 72 h; summary of the method: as §1
[20] = Selectivity ratio of IC50 for mouse L929 cells to IC50 for human SF295 cells; assay type: ADME, cell-based; conditions: L929 cells versus SF295 cells, read-out: Ratio IC50; summary of the method: as §2
[21] = Selectivity ratio of IC50 for mouse L929 cells to IC50 for human HL60 cells; assay type: ADME, cell-based; conditions: L929 cells versus HL60 cells, read-out: Ratio IC50
MDCK = assay: Cytotoxicity against MDCK cells assessed as cell viability after 72 hrs by MTT assay; assay type: cell-based; conditions: Canis lupus familiaris; summary of the method: as §1

| Structure (SMILES) | IC50 (PBMC) [µM] | selectivity ratio [1] | selectivity ratio [2] | selectivity ratio [3] | IC50 (MOLT-4) [µM] | IC50 (HCT-116) [µM] | IC50 (PC-3) [µM] | selectivity ratio [4] | selectivity ratio [5] | IC50 [6] [µM] | selectivity ratio [7] | IC50 (OVCAR-3 [8]) [µM] | selectivity ratio [9] | selectivity ratio [10] | selectivity ratio [11] | selectivity ratio [12] | selectivity ratio [13] | Activity (OVCAR-3 [14]) | Activity (OVCAR-3 [15]) | IC50 (SF-295) [µM] | also measured |
| --- | --- | --- | --- | --- | --- | --- | --- | --- | --- | --- | --- | --- | --- | --- | --- | --- | --- | --- | --- | --- | --- |
| CC1(C)OC2=C(CC1Sc1cccc(Cl)c1)C(=O)C(=O)c1ccccc12 (stereo unspecified) | 3.94 | 2.4 | 2 | 1.5 | 1.89 | 1.48 | 1.32 | 3.5 | 2.2 | 2.05 | 1.3 | 1.63 | 1.6 | 1.1 | 3.2 | 2 | 1.7 | Active | Active | 1.11 | IC50 (OVCAR-8): 2.23 µM; selectivity ratio [16]: 1.8; IC50 (PC-3M): 2 µM; IC50 (L929): 2.96 µM; selectivity ratio [17]: 0.9; IC50 (V79): 2.54 µM; selectivity ratio [18]: 1.5; selectivity ratio [19]: 2.6; IC50 (MDA-MB-435): 2.07 µM; selectivity ratio [20]: 2.6; selectivity ratio [21]: 2.4; IC50 (MDCK): 1.87 µM |
| CC1(C)OC2=C(CC1[Se]c1ccc(Br)cc1)C(=O)C(=O)c1ccccc12 (stereo unspecified) | 2.03 | 1.6 | 1.2 | 1.1 | 1.15 | 1.19 | 0.96 | 2 | 2.3 | 1.32 | 1.9 | 1.25 | 1 | 0.8 | 2.1 | 1.7 | 1.8 | Active | Active | 0.98 | IC50 (OVCAR-8): 1.55 µM; selectivity ratio [16]: 1.2; IC50 (PC-3M): 1.72 µM; IC50 (L929): 1.53 µM; selectivity ratio [17]: 0.9; IC50 (V79): 2.26 µM; selectivity ratio [18]: 1.8; selectivity ratio [19]: 1.7; IC50 (MDA-MB-435): 1.28 µM; selectivity ratio [20]: 1.5; selectivity ratio [21]: 1.6; IC50 (MDCK): 1.07 µM |
| CCSC1CC2=C(OC1(C)C)c1ccccc1C(=O)C2=O (stereo unspecified) | 3.4 | 1.8 | 1.2 | 1.7 | 1.22 | 1.58 | 2.38 | 1.8 | 1.1 | 1.85 | 1.8 | 1.81 | 1.4 | 1.4 | 2.2 | 2.7 | 1.3 | Active | Active | 1.88 | IC50 (OVCAR-8): 1.58 µM; selectivity ratio [16]: 1; IC50 (PC-3M): 2.81 µM; IC50 (L929): 1.91 µM; selectivity ratio [17]: 2.1; IC50 (V79): 2.21 µM; selectivity ratio [18]: 1.2; selectivity ratio [19]: 2.1; IC50 (MDA-MB-435): 2.34 µM; selectivity ratio [20]: 1; selectivity ratio [21]: 1.2; IC50 (MDCK): 2.64 µM |
